What all share (type): functional
The test system of assay [1] is Escherichia coli. The assay is described as follows: Antibacterial activity against Escherichia coli ATCC 8739 at 50 mg/ml after 24 hrs by agar diffusion test. The following applies: for zone of inhibition at 50000 µg/mL: ATCC 8739, 24 h, read-out: DIZ. The method, boiled down: (§1)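 Agar diffusion: wells in agar filled with […] DMSO solution of compound at various concentrations; diameter of clear zone around application point measured. Bacteria grown 24 h at 37 °C on nutrient agar. Compounds first screened at 50 mg/ml; those active then tested at lower concentrations. Bracketed value = lowest concentration (mg/ml) giving zone >11 mm, reported only if activity retained at ≤1.25 mg/ml.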
Background: A growth-free zone around the sample is the usual read-out of agar diffusion tests.

Assay [2] relates to Penicillium chrysogenum. The experiment in a line: Antifungal activity against Penicillium chrysogenum CECT 2802 at 50 mg/ml after 72 hrs by agar diffusion test. To be noted: for zone of inhibition at 50000 µg/mL: CECT 2802, 72 h, read-out: DIZ. The method, boiled down:
(§2)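 Agar diffusion: yeasts grown on yeast peptone dextrose agar and fungi on potato dextrose agar. Wells are filled with […] of compound solution in DMSO at various concentrations, and the clear-zone diameter is measured. Bracketed values give the lowest concentration (mg/ml) that produces a zone >11 mm. A first screen is run at 50 mg/ml.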

The subject of assay [3] is Micrococcus luteus. The assay is described as follows: Antibacterial activity against Sarcina lutea ATCC 9341 at 50 mg/ml after 24 hrs by agar diffusion test. The following applies: for zone of inhibition at 50000 µg/mL: ATCC 9341, 24 h, read-out: DIZ. A digest of the protocol:
(§3)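 Agar diffusion: bacteria grown 24 h at 37 °C on nutrient agar. Wells in the agar are filled with […] of compound solution in DMSO at various concentrations. The diameter of the clear zone around the application point is measured. Bracketed values give the lowest concentration (mg/ml) that produces a zone >11 mm. A first screen is run at 50 mg/ml.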

Assay [4] has as its system Bacillus subtilis. The experiment in a line: Antibacterial activity against Bacillus subtilis ATCC 6633 at 50 mg/ml after 24 hrs by agar diffusion test. To be noted: for zone of inhibition at 50000 µg/mL: ATCC 6633, 24 h, read-out: DIZ. The method, boiled down: as §1
For assay [5], the system named is Candida tropicalis. The experiment in a line: Antifungal activity against Candida tropicalis ATCC 20336 at 50 mg/ml after 72 hrs by agar diffusion test. The following applies: for zone of inhibition at 50000 µg/mL: ATCC 20336, 72 h, read-out: DIZ. A digest of the protocol: as §2
For assay [6], the system named is Micrococcus luteus. The experiment in a line: Antibacterial activity against Micrococcus luteus ATCC 9631 at 50 mg/ml after 24 hrs by agar diffusion test. To be noted: for zone of inhibition at 50000 µg/mL: ATCC 9631, 24 h, read-out: DIZ. A digest of the protocol: as §1
The subject of assay [7] is Saccharomyces cerevisiae. The assay is described as follows: Antifungal activity against Saccharomyces cerevisiae ATCC 9763 at 50 mg/ml after 72 hrs by agar diffusion test. To be noted: for zone of inhibition at 50000 µg/mL: ATCC 9763, 72 h, read-out: DIZ. The method, boiled down:
as §2

In assay [8] the test system is Priestia megaterium. The assay is described as follows: Antibacterial activity against Bacillus megaterium NRRL 1353895 at 50 mg/ml after 24 hrs by agar diffusion test. To be noted: for zone of inhibition at 50000 µg/mL: NRRL 1353895, 24 h, read-out: DIZ. The method, boiled down:
as §1

Assay [9] concerns Staphylococcus aureus. The experiment in a line: Antibacterial activity against Staphylococcus aureus NRRL B 313 at 50 mg/ml after 24 hrs by agar diffusion test. The following applies: for zone of inhibition at 50000 µg/mL: NRRL B 313, 24 h, read-out: DIZ. A digest of the protocol: as §3
Assay [10] relates to Bacillus cereus. The experiment in a line: Antibacterial activity against Bacillus cereus ATCC 11778 at 50 mg/ml after 24 hrs by agar diffusion test. To be noted: for zone of inhibition at 50000 µg/mL: ATCC 11778, 24 h, read-out: DIZ. A digest of the protocol: as §1
For assay [11], the system named is Acinetobacter johnsonii. The experiment in a line: Antibacterial activity against Acinetobacter johnsonii ATCC 17909 at 50 mg/ml after 24 hrs by agar diffusion test. The following applies: for zone of inhibition at 50000 µg/mL: ATCC 17909, 24 h, read-out: DIZ. The method, boiled down:
as §1

In assay [12] the test system is Bacillus mycoides. The assay is described as follows: Antibacterial activity against Bacillus mycoides DSMZ 274 at 50 mg/ml after 24 hrs by agar diffusion test. The following applies: for zone of inhibition at 50000 µg/mL: DSMZ 274, 24 h, read-out: DIZ. A digest of the protocol:
as §1

For assay [13], the system named is Mycobacterium tuberculosis. The assay is described as follows: Antimycobacterial activity against Mycobacterium tuberculosis H37Rv after 45 days. A digest of the protocol: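 Canetti proportion method. Compound in DMSO is added to Löwenstein–Jensen egg medium before coagulation (30 min, 85 °C), tested at three levels plus a lower one where needed. Tubes are inoculated with H37Rv at 10⁵ cells/ml and incubated 45 days at 37 °C. Colony counts versus drug-free control give percentage inhibition.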

Assay [14] concerns Bacillus. The assay is described as follows: Antibacterial activity against Bacillus idosus B 241 at 50 mg/ml after 24 hrs by agar diffusion test. To be noted: for zone of inhibition at 50000 µg/mL: B 241, 24 h, read-out: DIZ. The method, boiled down:
as §1

The structures appear in SMILES notation. In brackets after ≈: the same amount, converted by molar mass. Activity calls are given as the source filed them. The calls are words filed in the database; no cut-off is given here.

Usually MIC stands for the lowest concentration found to suppress growth. A low value points to a more susceptible organism. With `CC[C@H](CO)NCc1cccc2ccccc12`, the zone of inhibition at 50000 µg/mL in assay [1] amounted to 28 mm; in assay [2], 22 mm; in [3], 13 mm; in assay [4], 17 mm; in [5], 30 mm; in assay [6], 17 mm. Moreover, the zone of inhibition at 50000 µg/mL in [7] stood at 32 mm; in assay [8], 10 mm; in [9] it was 16 mm; in [10], 15 mm; in assay [11] it was 20 mm; in assay [12] it was 18 mm. In addition, the zone of inhibition at 50000 µg/mL in [14] is 18 mm. The lowest concentration to inhibit growth in assay [13] (MIC) was 21.8 µM (≈ 5 µg/mL).

As for `CC[C@H](CO)Nc1cccc(Br)n1`, the zone of inhibition at 50000 µg/mL in assay [1] came out at 17 mm; in assay [2], 17 mm; in assay [3], 17 mm; in assay [4], 13 mm; in assay [5], 25 mm; in [6], 18 mm. For the same molecule, the zone of inhibition at 50000 µg/mL in assay [7] was determined as 10 mm; in assay [8], 15 mm; in [9], 14 mm; in assay [10], 19 mm; in [11], 14 mm; in [12] it was 13 mm. The zone of inhibition at 50000 µg/mL in assay [14] was 17 mm. In assay [13], this molecule showed an MIC of 20.4 µM (≈ 5 µg/mL).

On to `CC[C@H](CO)NC1c2ccccc2-c2ccccc21`, for which the zone of inhibition at 50000 µg/mL in assay [1] amounted to 12 mm; in [2], 20 mm; in [3] it was 17 mm; in [5], 17 mm; in assay [6], 17 mm; in assay [7], 22 mm. Further, the zone of inhibition at 50000 µg/mL in [8] is 22 mm; in assay [9] it was 12 mm; in [11], 16 mm; in assay [12], 17 mm; in assay [14] it was 15 mm. Moreover, the “diameter of the inhibition zone (DIZ)” value in assay [4] and in assay [10] was “inactive” in each case. This molecule also registered a minimum inhibitory concentration (MIC) in [13] of 19.7 µM (≈ 5 µg/mL).

For the molecule `CC[C@H](CO)NCc1ccc(-n2ccnc2)cc1`, the “diameter of the inhibition zone (DIZ)” value in assay [1], in assay [5], in assay [7] and in assay [8] was “inactive” in each case. For the same molecule, the zone of inhibition at 50000 µg/mL in [2] came out at 12 mm; in assay [3], 18 mm; in [4], 12 mm; in assay [6] it was 16 mm; in [9] it was 16 mm; in assay [10], 13 mm. Further, the values for the zone of inhibition at 50000 µg/mL in assay [11], in assay [12] and in assay [14] were 18 mm, 18 mm and 16 mm, respectively. Also, in assay [13], the MIC amounted to 20.4 µM (≈ 5 µg/mL).

With `CC[C@H](CO)NC(=O)c1cccc2ccccc12`, the “diameter of the inhibition zone (DIZ)” value in [1], in assay [2], in assay [3], in assay [4], in assay [5] and in assay [6] was “inactive” each time. For the same molecule, the “diameter of the inhibition zone (DIZ)” value in assay [7], in [8], in assay [9], in [10], in assay [11] and in [12] was “inactive” in each case. For the same molecule, the “diameter of the inhibition zone (DIZ)” value in assay [14] was “inactive”. In assay [13], the MIC was > 20.6 µM.

For `CC[C@@H]1COc2cc3ccccc3c(=O)n21`, the zone of inhibition at 50000 µg/mL in assay [1] was 0 mm; in assay [2], 35 mm; in [3] it was 13 mm; in assay [5], 20 mm; in assay [6], 15 mm; in [7], 11 mm. Moreover, the zone of inhibition at 50000 µg/mL in assay [8] amounted to 13 mm; in assay [9], 12 mm; in assay [10], 18 mm; in [11], 10 mm; in assay [12], 15 mm; in assay [14], 15 mm. Besides, in [4], the “diameter of the inhibition zone (DIZ)” value was “inactive”. For the same molecule, the MIC in assay [13] came out at 23.2 µM (≈ 5 µg/mL).

`CC[C@H](CO)N(CC(=O)Nc1c(C)cccc1C)CC(=O)Nc1c(C)cccc1C`: the “diameter of the inhibition zone (DIZ)” value in assay [1], in assay [2], in [3], in assay [4], in assay [5] and in assay [7] was “inactive” throughout. In addition, the “diameter of the inhibition zone (DIZ)” value in assay [8] and in assay [11] was “inactive” throughout. The zone of inhibition at 50000 µg/mL was 12 mm in assay [6]; 15 mm in assay [9]; 11 mm in [10]; 12 mm in assay [12]; 10 mm in [14]. The MIC in [13] was > 12.2 µM.

Turning to `CC[C@H](CO)N(Cc1ccccc1)Cc1ccccc1`, the “diameter of the inhibition zone (DIZ)” value in assay [1], in assay [2], in assay [4], in assay [7], in assay [8] and in assay [12] was “inactive” in each case. For the same molecule, the zone of inhibition at 50000 µg/mL was 12 mm in [3]; 10 mm in assay [5]; 12 mm in [6]; 11 mm in assay [9]; 11 mm in assay [10]; 11 mm in [11]. In assay [14], the zone of inhibition at 50000 µg/mL worked out at 11 mm. Further, the MIC in [13] is > 18.6 µM.

Turning to `CC[C@H](CO)NCc1ccccc1O`, the “diameter of the inhibition zone (DIZ)” value in [1], in [5] and in assay [7] was “inactive” throughout. In addition, the zone of inhibition at 50000 µg/mL in assay [2] turned out to be 12 mm; in assay [3], 12 mm; in assay [4], 17 mm; in assay [6] it was 11 mm; in [8], 12 mm; in assay [9], 12 mm. Moreover, the zone of inhibition at 50000 µg/mL worked out at 14 mm in assay [10], 13 mm in assay [11], 14 mm in assay [12] and 11 mm in assay [14]. This molecule also had an MIC in assay [13] of 25.6 µM (≈ 5 µg/mL).

`CC[C@H](CO)N1C(=O)C=C(C)C1=O`: the zone of inhibition at 50000 µg/mL worked out at 32 mm in assay [1]; 25 mm in [2]; 21 mm in [3]; 21 mm in assay [4]; 20 mm in assay [5]; 22 mm in assay [6]. Also, the zone of inhibition at 50000 µg/mL was determined as 21 mm in assay [7]; 20 mm in assay [8]; 20 mm in assay [9]; 28 mm in [10]; 21 mm in assay [11]; 24 mm in assay [12]. Besides, the zone of inhibition at 50000 µg/mL in assay [14] is 23 mm. Moreover, the lowest concentration to inhibit growth in [13] (MIC) was 27.3 µM (≈ 5 µg/mL).

Values taken from ChEMBL document CHEMBL1932986, “Synthesis and in vitro antimycobacterial activity of compounds derived from (R)- and (S)-2-amino-1-butanol - The crucial role of the configuration” (Eur J Med Chem, 2012).
